Experimental data as given in ChEMBL document CHEMBL4184325, “Discovery of 4,7-Diamino-5-(4-phenoxyphenyl)-6-methylene-pyrimido[5,4- b]pyrrolizines as Novel Bruton's Tyrosine Kinase Inhibitors” (J Med Chem, 2018).
Blank lines part the entries; values can stand above or below the compound they belong to.

Tests used:
[1] = biological target: Tyrosine-protein kinase BTK (Homo sapiens, UniProt Q06187); assay: Inhibition of recombinant human BTK using Poly(Glu, Tyr) 4:1 as substrate after 1 hr by ELISA
Chain of Tyrosine-protein kinase BTK (Homo sapiens, UniProt Q06187) (Q06187 whole entry): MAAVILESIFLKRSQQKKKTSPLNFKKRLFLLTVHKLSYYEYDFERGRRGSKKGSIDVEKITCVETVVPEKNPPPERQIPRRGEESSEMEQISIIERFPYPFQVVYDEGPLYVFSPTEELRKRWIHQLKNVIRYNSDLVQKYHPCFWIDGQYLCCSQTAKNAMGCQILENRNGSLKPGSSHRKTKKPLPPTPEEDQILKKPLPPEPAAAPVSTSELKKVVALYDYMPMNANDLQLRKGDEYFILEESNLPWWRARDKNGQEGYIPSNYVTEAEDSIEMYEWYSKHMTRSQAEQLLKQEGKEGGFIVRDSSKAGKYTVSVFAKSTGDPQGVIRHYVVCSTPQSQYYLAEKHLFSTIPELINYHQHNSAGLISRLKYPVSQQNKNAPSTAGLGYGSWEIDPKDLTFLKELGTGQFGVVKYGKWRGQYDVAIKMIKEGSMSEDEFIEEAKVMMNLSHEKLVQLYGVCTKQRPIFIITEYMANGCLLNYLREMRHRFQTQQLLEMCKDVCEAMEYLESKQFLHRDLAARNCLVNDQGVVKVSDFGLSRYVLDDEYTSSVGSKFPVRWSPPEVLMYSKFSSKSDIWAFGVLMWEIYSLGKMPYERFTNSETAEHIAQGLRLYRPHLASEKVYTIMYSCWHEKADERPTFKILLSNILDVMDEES

[2] = Drug metabolism in mouse liver microsomes treated with (S)-N-(4-Amino-6-methylene-5-(4-phenoxyphenyl)-7,8-dihydro-6H-pyrimido[5,4-b]pyrrolizin-7-yl)acrylamide after 3 hrs; assay type: ADME, microsome
[3] = Drug metabolism in rat liver microsomes treated with (S)-N-(4-Amino-6-methylene-5-(4-phenoxyphenyl)-7,8-dihydro-6H-pyrimido[5,4-b]pyrrolizin-7-yl)acrylamide after 3 hrs; assay type: ADME, microsome
[4] = Drug metabolism in human liver microsomes treated with (S)-N-(4-Amino-6-methylene-5-(4-phenoxyphenyl)-7,8-dihydro-6H-pyrimido[5,4-b]pyrrolizin-7-yl)acrylamide after 3 hrs; assay type: ADME, microsome
[5] = Drug metabolism in mouse liver microsomes treated with (S)-N-(4-Amino-6-methylene-5-(4-phenoxyphenyl)-7,8-dihydro-6H-pyrimido[5,4-b]pyrrolizin-7-yl)but-2-ynamide after 3 hrs; assay type: ADME, microsome
[6] = Drug metabolism in human liver microsomes treated with (S)-N-(4-Amino-6-methylene-5-(4-phenoxyphenyl)-7,8-dihydro-6H-pyrimido[5,4-b]pyrrolizin-7-yl)but-2-ynamide after 3 hrs; assay type: ADME, microsome
[7] = Drug metabolism in rat liver microsomes treated with (S)-N-(4-Amino-6-methylene-5-(4-phenoxyphenyl)-7,8-dihydro-6H-pyrimido[5,4-b]pyrrolizin-7-yl)but-2-ynamide after 3 hrs; assay type: ADME, microsome
Ramos = assay: Antiproliferative activity against human Ramos cells after 72 hrs by MTT assay; assay type: functional, cell-based
Procedure, shortened: (§1)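 Cells grown in RPMI-1640 with FBS at 37 °C, 5% CO2. Seeded and grown 2 h, then treated with various concentrations in PBS solution, each in triplicate, and cultured a further 72 h. Viability read by MTT. IC50 from the Logit method, given as mean ± SD of three independent determinations.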

Rattus norvegicus [8] = assay: AUC (0 to infinity) in rat at 3 mg/kg, po; assay type: ADME, organism-based; design: dose 3 mg/kg, time infinity, route oral; conditions: in vivo
Procedure, shortened: (§2)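 Rats dosed orally at 3 mg/kg; vehicle DMSO, Tween 80, normal saline; values are the average of three determinations.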

Mus musculus = assay: Toxicity in CB17 SCID nude mouse xenografted with human TMD8 cells assessed as change in body weight at 25 mg/kg, po qd administered for 13 consecutive days measured during compound dosing up to day 17 post dose; assay type: organism-based; conditions: in vivo
TMD8 = assay: Antiproliferative activity against human TMD8 cells after 72 hrs by MTT assay; assay type: functional, cell-based; conditions: TMD8, 72 h; procedure, shortened: as §1
Rattus norvegicus [9] = assay: Volume of distribution at steady state in rat at 1 mg/kg, iv; assay type: ADME, organism-based; conditions: in vivo
Procedure, shortened: (§3)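 Rats were given compound at 1 mg/kg iv or 3 mg/kg po. Vehicle was DMSO, Tween 80 and normal saline. Values are the average of three determinations.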

[10] = Drug metabolism in human liver microsomes assessed as (S)-N-(4-amino-6-methylene-5-(4-phenoxyphenyl)-7,8-dihydro-6H-pyrimido[5,4-b]pyrrolizin-7-yl)-4-hydroxybut-2-ynamide formation after 3 hrs; assay type: ADME, microsome
Rattus norvegicus [11] = assay: Half life in rat at 1 mg/kg, iv; assay type: ADME, organism-based; conditions: in vivo
Procedure, shortened: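 Rats given 1 mg/kg intravenously; vehicle DMSO, Tween 80, normal saline; values are the average of three determinations.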

[12] = Drug metabolism in rat liver microsomes assessed as (S)-N-(4-amino-5-(4-(4-hydroxyphenoxy)phenyl)-6-methylene-7,8-dihydro-6H-pyrimido[5,4-b]pyrrolizin-7-yl)-4-hydroxybut-2-ynamide formation after 3 hrs; assay type: ADME, microsome
[13] = Drug metabolism in rat liver microsomes assessed as (S)-N-(4-amino-6-methylene-5-(4-phenoxyphenyl)-7,8-dihydro-6H-pyrimido[5,4-b]pyrrolizin-7-yl)-4-hydroxybut-2-ynamide formation after 3 hrs; assay type: ADME, microsome
[14] = Drug metabolism in rat liver microsomes assessed as (S)-N-(4-amino-5-(4-(4-hydroxyphenoxy)phenyl)-6-methylene-7,8-dihydro-6H-pyrimido[5,4-b]pyrrolizin-7-yl)but-2-ynamide formation after 3 hrs; assay type: ADME, microsome
[15] = Tmax in rat at 3 mg/kg, po; assay type: ADME, organism-based; conditions: in vivo; procedure, shortened: as §3
[16] = Drug metabolism in rat liver microsomes assessed as (S)-N-(4-amino-5-(4-hydroxyphenyl)-6-methylene-7,8-dihydro-6H-pyrimido[5,4-b]pyrrolizin-7-yl)but-2-ynamide formation after 3 hrs; assay type: ADME, microsome
[17] = Cmax in rat at 3 mg/kg, po; assay type: ADME, organism-based; design: dose 3 mg/kg, route oral; conditions: in vivo; procedure, shortened: as §2
[18] = Drug metabolism in mouse liver microsomes assessed as (S)-N-(4-amino-6-methylene-5-(4-phenoxyphenyl)-7,8-dihydro-6H-pyrimido[5,4-b]pyrrolizin-7-yl)-4-hydroxybut-2-ynamide formation after 3 hrs; assay type: ADME, microsome
[19] = Drug metabolism in human liver microsomes assessed as (S)-N-(4-amino-5-(4-hydroxyphenyl)-6-methylene-7,8-dihydro-6H-pyrimido[5,4-b]pyrrolizin-7-yl)but-2-ynamide formation after 3 hrs; assay type: ADME, microsome
[20] = Drug metabolism in human liver microsomes assessed as (S)-N-(4-amino-5-(4-(4-hydroxyphenoxy)phenyl)-6-methylene-7,8-dihydro-6H-pyrimido[5,4-b]pyrrolizin-7-yl)-4-hydroxybut-2-ynamide formation after 3 hrs; assay type: ADME, microsome
[21] = Drug metabolism in mouse liver microsomes assessed as (S)-N-(4-amino-5-(4-(4-hydroxyphenoxy)phenyl)-6-methylene-7,8-dihydro-6H-pyrimido[5,4-b]pyrrolizin-7-yl)but-2-ynamide formation after 3 hrs; assay type: ADME, microsome
[22] = Drug metabolism in mouse liver microsomes assessed as (S)-4-(4-(4,7-diamino-6-methylene-7,8-dihydro-6H-pyrimido[5,4-b]pyrrolizin-5-yl)phenoxy)phenol formation after 3 hrs; assay type: ADME, microsome
Rattus norvegicus [23] = assay: (§4) Oral bioavailability in rat at 3 mg/kg; assay type: ADME, organism-based; conditions: in vivo; procedure, shortened: as §3
[24] = biological target: Dual specificity mitogen-activated protein kinase kinase; MEK1/2 (Homo sapiens) (UniProt P36507+Q02750); assay: Inhibition of human MEK assessed as residual activity at 1 uM relative to control; assay type: protein assay
Chain of Dual specificity mitogen-activated protein kinase kinase; MEK1/2 (Homo sapiens) (P36507 whole entry, looked up): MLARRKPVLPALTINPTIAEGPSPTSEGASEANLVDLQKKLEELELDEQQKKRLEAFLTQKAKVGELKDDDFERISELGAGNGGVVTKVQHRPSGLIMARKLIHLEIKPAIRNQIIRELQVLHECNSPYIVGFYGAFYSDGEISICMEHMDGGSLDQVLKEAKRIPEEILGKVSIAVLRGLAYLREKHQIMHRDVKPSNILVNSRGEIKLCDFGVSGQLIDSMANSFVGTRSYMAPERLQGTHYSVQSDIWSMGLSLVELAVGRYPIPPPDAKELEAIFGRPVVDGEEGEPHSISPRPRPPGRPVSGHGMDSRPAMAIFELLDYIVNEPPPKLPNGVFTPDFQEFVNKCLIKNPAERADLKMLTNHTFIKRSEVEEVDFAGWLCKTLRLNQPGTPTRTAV
Chain of Dual specificity mitogen-activated protein kinase kinase; MEK1/2 (Homo sapiens) (Q02750 whole entry, looked up): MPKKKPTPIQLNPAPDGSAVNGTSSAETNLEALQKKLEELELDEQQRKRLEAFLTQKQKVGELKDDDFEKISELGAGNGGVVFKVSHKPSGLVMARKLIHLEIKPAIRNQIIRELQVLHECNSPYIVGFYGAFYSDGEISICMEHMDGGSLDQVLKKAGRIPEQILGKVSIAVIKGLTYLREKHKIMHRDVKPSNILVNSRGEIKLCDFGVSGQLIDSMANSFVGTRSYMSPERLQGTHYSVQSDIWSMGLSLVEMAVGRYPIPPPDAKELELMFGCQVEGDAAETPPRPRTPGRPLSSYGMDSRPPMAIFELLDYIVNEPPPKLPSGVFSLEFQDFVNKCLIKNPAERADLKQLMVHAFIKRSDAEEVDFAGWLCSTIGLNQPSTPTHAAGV
Procedure, shortened: (§5)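 KINOMEscan competition binding panel of 468 kinases with compound at 1 μM. Result is % control = (test − positive control signal)/(DMSO negative − positive control signal) × 100.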

[25] = biological target: Receptor tyrosine-protein kinase erbB-4 (Homo sapiens, UniProt Q15303); assay: Inhibition of partial length human ErbB4 expressed in bacteria assessed as residual activity at 1 uM relative to control; procedure, shortened: as §5
Chain of Receptor tyrosine-protein kinase erbB-4 (Q15303 whole entry): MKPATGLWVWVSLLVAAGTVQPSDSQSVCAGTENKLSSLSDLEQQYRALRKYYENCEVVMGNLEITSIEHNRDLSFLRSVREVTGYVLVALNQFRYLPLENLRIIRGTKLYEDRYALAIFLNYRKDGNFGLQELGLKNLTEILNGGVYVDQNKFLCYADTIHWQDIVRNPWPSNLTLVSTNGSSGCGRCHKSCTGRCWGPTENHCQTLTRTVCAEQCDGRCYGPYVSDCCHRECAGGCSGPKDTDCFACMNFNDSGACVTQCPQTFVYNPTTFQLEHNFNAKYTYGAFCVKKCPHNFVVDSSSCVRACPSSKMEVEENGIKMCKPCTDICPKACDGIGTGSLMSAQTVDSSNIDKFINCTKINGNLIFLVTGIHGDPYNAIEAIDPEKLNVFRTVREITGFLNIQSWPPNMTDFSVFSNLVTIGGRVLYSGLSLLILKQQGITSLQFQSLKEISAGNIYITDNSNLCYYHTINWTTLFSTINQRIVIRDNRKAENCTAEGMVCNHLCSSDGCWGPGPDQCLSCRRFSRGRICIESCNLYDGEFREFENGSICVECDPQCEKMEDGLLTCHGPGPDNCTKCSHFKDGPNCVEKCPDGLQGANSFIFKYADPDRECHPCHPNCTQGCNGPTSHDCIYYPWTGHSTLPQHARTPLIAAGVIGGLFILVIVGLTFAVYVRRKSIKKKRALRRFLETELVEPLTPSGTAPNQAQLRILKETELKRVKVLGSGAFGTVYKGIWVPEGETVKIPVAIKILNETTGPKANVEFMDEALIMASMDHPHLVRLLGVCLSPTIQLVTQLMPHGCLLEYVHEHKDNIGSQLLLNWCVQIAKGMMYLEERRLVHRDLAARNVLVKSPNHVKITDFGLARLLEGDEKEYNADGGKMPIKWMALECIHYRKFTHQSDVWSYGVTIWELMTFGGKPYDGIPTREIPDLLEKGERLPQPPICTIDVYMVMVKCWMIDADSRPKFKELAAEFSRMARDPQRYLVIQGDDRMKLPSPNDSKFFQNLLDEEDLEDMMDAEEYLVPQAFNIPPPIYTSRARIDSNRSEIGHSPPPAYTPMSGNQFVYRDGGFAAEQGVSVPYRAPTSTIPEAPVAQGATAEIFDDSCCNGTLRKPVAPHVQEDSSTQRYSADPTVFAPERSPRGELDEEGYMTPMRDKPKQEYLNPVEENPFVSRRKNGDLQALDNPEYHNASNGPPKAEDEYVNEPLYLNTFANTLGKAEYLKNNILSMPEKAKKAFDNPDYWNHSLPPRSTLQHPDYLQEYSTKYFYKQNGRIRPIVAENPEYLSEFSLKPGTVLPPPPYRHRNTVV

[26] = biological target: Tyrosine-protein kinase BTK (Homo sapiens, UniProt Q06187, C481S); assay: Inhibition of recombinant full-length N-terminal His-tagged human BTK C481S mutant expressed in baculovirus infected Sf9 insect cells using Poly(Glu, Tyr) 4:1 as substrate after 1 hr by ELISA
Chain of Tyrosine-protein kinase BTK (Homo sapiens, UniProt Q06187, C481S) (Q06187 2-659 C481S limits assumed): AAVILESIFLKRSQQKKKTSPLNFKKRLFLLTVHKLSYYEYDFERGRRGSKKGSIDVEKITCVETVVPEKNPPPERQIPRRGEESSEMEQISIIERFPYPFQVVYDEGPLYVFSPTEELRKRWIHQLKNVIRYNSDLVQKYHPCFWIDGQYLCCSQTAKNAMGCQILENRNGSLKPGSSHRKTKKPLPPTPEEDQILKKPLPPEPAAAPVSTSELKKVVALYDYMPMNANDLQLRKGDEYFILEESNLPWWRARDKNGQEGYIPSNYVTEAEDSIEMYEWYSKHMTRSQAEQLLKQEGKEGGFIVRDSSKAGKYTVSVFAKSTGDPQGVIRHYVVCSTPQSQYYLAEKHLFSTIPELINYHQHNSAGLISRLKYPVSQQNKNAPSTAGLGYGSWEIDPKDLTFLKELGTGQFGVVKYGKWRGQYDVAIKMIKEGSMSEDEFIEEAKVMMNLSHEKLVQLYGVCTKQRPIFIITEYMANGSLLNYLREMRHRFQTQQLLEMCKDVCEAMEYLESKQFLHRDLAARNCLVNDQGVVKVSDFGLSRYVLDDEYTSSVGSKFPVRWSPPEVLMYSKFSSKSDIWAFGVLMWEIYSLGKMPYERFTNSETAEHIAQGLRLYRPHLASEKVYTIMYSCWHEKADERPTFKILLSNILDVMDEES

[27] = biological target: Tyrosine-protein kinase Blk (Homo sapiens, UniProt P51451); assay: Inhibition of partial length human BLK expressed in bacteria assessed as residual activity at 1 uM relative to control; procedure, shortened: as §5
Chain of Tyrosine-protein kinase Blk (P51451 2-505 limits assumed): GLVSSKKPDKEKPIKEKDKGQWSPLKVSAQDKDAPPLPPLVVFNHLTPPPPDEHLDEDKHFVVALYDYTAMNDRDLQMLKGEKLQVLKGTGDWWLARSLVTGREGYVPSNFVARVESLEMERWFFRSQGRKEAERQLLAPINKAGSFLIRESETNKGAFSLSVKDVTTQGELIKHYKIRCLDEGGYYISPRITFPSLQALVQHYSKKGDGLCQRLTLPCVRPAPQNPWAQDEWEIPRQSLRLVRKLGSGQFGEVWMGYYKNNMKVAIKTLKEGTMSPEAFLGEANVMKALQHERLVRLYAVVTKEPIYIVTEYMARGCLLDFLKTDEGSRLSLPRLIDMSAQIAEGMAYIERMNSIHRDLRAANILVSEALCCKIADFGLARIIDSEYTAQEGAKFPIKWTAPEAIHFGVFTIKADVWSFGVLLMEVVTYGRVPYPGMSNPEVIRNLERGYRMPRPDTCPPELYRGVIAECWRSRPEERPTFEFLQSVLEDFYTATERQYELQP

[28] = as §4; assay type: ADME, organism-based; conditions: in vivo; procedure, shortened: as §3

SMILES: C=CC(=O)NCC(=O)NC1Cn2c(c(-c3ccc(Oc4ccccc4)cc3)c3c(N)ncnc32)C1=C (stereo not drawn)
- IC50 [1]: 23.6 nM

SMILES: C=CC(=O)N[C@@H]1Cn2c(c(-c3ccc(C(=O)N[C@@H](COC)c4ccccn4)cc3)c3c(N)ncnc32)C1=C
- IC50 [1]: 4.3 nM

SMILES: C=CC(=O)N[C@@H]1Cn2c(c(-c3ccc(C(=O)NCc4ccccn4)cc3)c3c(N)ncnc32)C1=C
- IC50 [1]: 3.1 nM

SMILES: C=CC(=O)N[C@@H]1Cn2c(c(-c3ccc(Oc4ccc(O)cc4)cc3)c3c(N)ncnc32)C1=C
- Drug metabolism [2]: Metabolite_Detected
- Drug metabolism [3]: Metabolite_Detected
- Drug metabolism [4]: Metabolite_Detected

SMILES: C=CC(=O)N[C@@H]1Cn2c(c(-c3ccc(C(=O)N[C@@H](C)c4ccccn4)cc3)c3c(N)ncnc32)C1=C
- IC50 [1]: 50.4 nM

SMILES: C=CC(=O)N[C@@H]1Cn2c(c(-c3ccc(Oc4ccc(F)cc4)cc3)c3c(N)ncnc32)C1=C
- IC50 [1]: 2.2 nM

SMILES: C=CC(=O)NCCC(=O)NC1Cn2c(c(-c3ccc(Oc4ccccc4)cc3)c3c(N)ncnc32)C1=C (stereo not drawn)
- IC50 [1]: 725 nM

SMILES: C=CC(=O)N[C@@H]1Cn2c(c(-c3ccc(Oc4ccc(OC(F)(F)F)cc4)cc3)c3c(N)ncnc32)C1=C
- IC50 [1]: 3.5 nM

SMILES: CCC(=O)NC1CCc2c(-c3ccc(Oc4ccccc4)cc3)c3c(N)ncnc3n2C1 (stereo not drawn)
- IC50 [1]: 417 nM

SMILES: C=C1c2c(-c3ccc(Oc4ccc(O)cc4)cc3)c3c(N)ncnc3n2C[C@H]1NC(=O)C#CCO
- Drug metabolism [6]: Metabolite_Detected
- Drug metabolism [7]: Metabolite_Detected

SMILES: C=C1c2c(-c3ccc(O)cc3)c3c(N)ncnc3n2C[C@H]1NC(=O)C#CC
- Drug metabolism [6]: Metabolite_Detected
- Drug metabolism [7]: Metabolite_Detected

SMILES: C=CC(=O)N[C@@H]1Cn2c(c(-c3ccc(Oc4ccc(C(C)(C)C)cc4)cc3)c3c(N)ncnc32)C1=C
- IC50 [1]: 3.7 nM

SMILES: C=CC(=O)N[C@@H]1Cn2c(c(-c3ccc(C(=O)Nc4cc(C(F)(F)F)ccn4)cc3)c3c(N)ncnc32)C1=C
- IC50 [1]: 0.8 nM

SMILES: C=CC(=O)N[C@@H]1Cn2c(c(-c3ccc(O)cc3)c3c(N)ncnc32)C1=C
- Drug metabolism [3]: Metabolite_Detected
- Drug metabolism [4]: Metabolite_Detected

SMILES: C=CC(=O)N1CCC[C@@H](n2nc(-c3ccc(Oc4ccccc4)cc3)c3c(N)ncnc32)C1 [IBRUTINIB]
- IC50 (Ramos): 920 nM
- AUC (Rattus norvegicus [8]): 57 ng·h/mL
- Activity (Mus musculus): Non-Toxic
- IC50 (TMD8): 10 nM

SMILES: C=CC(=O)NC1Cn2c(c(-c3ccc(Oc4ccccc4)cc3)c3c(N)ncnc32)C1=C (racemic)
- Activity [24]: < 1%
- Activity [25]: < 1%
- IC50 [26]: 464 nM
- Activity [27]: < 1%
- IC50 [1]: 2.8 nM

SMILES: C=CC(=O)N[C@@H]1Cn2c(c(-c3ccc(Oc4ccc(C(F)(F)F)cc4)cc3)c3c(N)ncnc32)C1=C
- IC50 [1]: 7.4 nM

SMILES: C=CC(=O)NC1(C(=O)NC2Cn3c(c(-c4ccc(Oc5ccccc5)cc4)c4c(N)ncnc43)C2=C)CC1 (stereo not drawn)
- IC50 [1]: 23.8 nM

SMILES: C=CC(=O)N[C@@H]1Cn2c(c(-c3ccc(C(=O)Nc4ccccn4)cc3)c3c(N)ncnc32)C1=C
- IC50 (Ramos): 14300 nM
- IC50 (TMD8): 4 nM
- IC50 [1]: 0.5 nM
- bioavailability [28]: 8.24%

SMILES: C=C1c2c(-c3ccc(Oc4ccc(O)cc4)cc3)c3c(N)ncnc3n2C[C@H]1N
- Drug metabolism [5]: Metabolite_Detected
- Drug metabolism [2]: Metabolite_Detected
- Drug metabolism [3]: Metabolite_Detected

Second part, the compound after the results:

- Drug metabolism [2]: Metabolite_Detected
- Drug metabolism [3]: Metabolite_Detected
- Drug metabolism [4]: Metabolite_Detected
SMILES: C=C1c2c(-c3ccc(Oc4ccccc4)cc3)c3c(N)ncnc3n2C[C@H]1NC(=O)C(O)CO (stereo partly drawn)

- IC50 [1]: 4.3 nM
SMILES: C=C1c2c(-c3ccc(Oc4ccccc4)cc3)c3c(N)ncnc3n2CC1NC(=O)/C=C/CN(C)C (stereo not drawn)

- Drug metabolism [5]: Metabolite_Detected
- Drug metabolism [6]: Metabolite_Detected
- Drug metabolism [7]: Metabolite_Detected
SMILES: C=C1c2c(-c3ccc(Oc4ccccc4)cc3)c3c(N)ncnc3n2C[C@H]1NC(=O)C#CCO

- IC50 [1]: 3.3 nM
SMILES: C=C1c2c(-c3ccc(Oc4ccccc4)cc3)c3c(N)ncnc3n2C[C@@H]1NC(=O)C#CC

- IC50 [1]: 62.6 nM
SMILES: C=C1c2c(-c3ccc(Oc4ccccc4)cc3)c3c(N)ncnc3n2CC1NC(=O)CC (stereo not drawn)

- IC50 [1]: 40.1 nM
SMILES: C=CC(=O)N[C@@H](C)C(=O)NC1Cn2c(c(-c3ccc(Oc4ccccc4)cc3)c3c(N)ncnc32)C1=C (stereo partly drawn)

- IC50 [1]: 2.1 nM
SMILES: C=C1c2c(-c3ccc(Oc4ccccc4)cc3)c3c(N)ncnc3n2CC1NC(=O)C#CC (racemic)

- Vdss (Rattus norvegicus [9]): 1.39 L/kg
- Drug metabolism [10]: Metabolite_Detected
- t1/2 (Rattus norvegicus [11]): 32.4 min
- AUC (Rattus norvegicus [8]): 557 ng·h/mL
- Drug metabolism [12]: Metabolite_Detected
- Drug metabolism [13]: Metabolite_Detected
- Drug metabolism [14]: Metabolite_Detected
- Tmax [15]: 15 min
- Drug metabolism [16]: Metabolite_Detected
- Cmax [17]: 340 ng/mL
- Drug metabolism [18]: Metabolite_Detected
- Drug metabolism [19]: Metabolite_Detected
- Drug metabolism [20]: Metabolite_Detected
- IC50 [1]: 0.4 nM
- Drug metabolism [21]: Metabolite_Detected
- Drug metabolism [22]: Metabolite_Detected
- F (Rattus norvegicus [23]): 35.8%
SMILES: C=C1c2c(-c3ccc(Oc4ccccc4)cc3)c3c(N)ncnc3n2C[C@H]1NC(=O)C#CC

- IC50 [1]: > 1000 nM
SMILES: C=C1c2c(-c3ccc(Oc4ccccc4)cc3)c3c(N)ncnc3n2CC1N (stereo not drawn)

- IC50 [1]: 6.1 nM
SMILES: C=CC(=O)N[C@H]1Cn2c(c(-c3ccc(Oc4ccccc4)cc3)c3c(N)ncnc32)C1=C

- Drug metabolism [2]: Metabolite_Detected
- Drug metabolism [3]: Metabolite_Detected
- Drug metabolism [4]: Metabolite_Detected
SMILES: C=C1c2c(-c3ccc(Oc4ccccc4)cc3)c3c(N)ncnc3n2C[C@H]1NC(=O)C=CO

- Drug metabolism [5]: Metabolite_Detected
- Drug metabolism [6]: Metabolite_Detected
- Drug metabolism [7]: Metabolite_Detected
SMILES: C=C1c2c(-c3ccc(Oc4ccc(O)cc4)cc3)c3c(N)ncnc3n2C[C@H]1NC(=O)C#CC
